Experimental data of several laboratories.
Each line is one published result; the experiments were not run side by side.
Sample: plasma

Compound	test system	setting	quantity	value
CC(C)(C)[C@H](NC(=O)[C@H](CCONC(=N)N)NC(=O)Cc1ccc(CNC(=N)N)cc1)C(=O)N[C@@H](CCONC(=N)N)C(=O)NCc1ccc(C(=N)N)cc1	male Sprague-Dawley rat	intraperitoneal, 2.5 mg/kg	AUC(0-t)	9350 ng·h/mL
[2H]C([2H])(c1cc(F)c(F)cc1F)n1c(=O)n(Cc2ncn(C)n2)c(=O)[nH]/c1=N\c1cc2cn(C)nc2cc1Cl	male Sprague-Dawley rat	intravenous, 5 mg/kg	AUC(0-t)	78000 ng·h/mL
CCCCCn1cc(C(=O)Nc2cccc3ccccc23)c2ccccc21	male Long-Evans rat	intraperitoneal, 3 mg/kg	AUC(0-t)	4240 ng·h/mL
COC(=O)C(NC(=O)c1cn(CCCCCF)c2ccccc12)C(C)(C)C (stereo not drawn)	male Sprague-Dawley rat	subcutaneous, 50 µg/kg	AUC(0-t)	8.61 ng·h/mL
Cl.Cl.O=C(CCN1CCCCC1)c1ccc(-c2ccc(C(=O)CCN3CCCCC3)cc2)cc1	Sprague-Dawley rat	oral, 25 mg/kg	AUC(0-t)	135 ng·h/mL
N=c1c2c(-c3ccccc3)c(-c3ccccc3)n(Cc3ccccc3)c2ncn1[C@H]1CC[C@H](O)CC1	male Sprague-Dawley rat	intravenous, 2 mg/kg, single dose	AUC(0-inf)	1700 ng·h/mL
CCCCCn1nc(C(=O)Nc2cccc3ccccc23)c2ccccc21	male Long-Evans rat	intraperitoneal, 3 mg/kg	AUC(0-t)	304 ng·h/mL
CN(C)C(=O)Oc1cc(OC(=O)N(C)C)cc(-c2cc3ccc(O)cc3o2)c1	male rat	oral, 5 mg/kg	AUC(0-inf)	26.2 ng·h/mL
Cn1cnc(Cn2c(=O)[nH]/c(=N\c3cc4cn(C)nc4cc3Cl)n(Cc3cc(F)c(F)cc3F)c2=O)n1	male Sprague-Dawley rat	intravenous, 5 mg/kg	AUC(0-t)	81000 ng·h/mL
O=C([O-])C(=O)[O-].[NH-][C@@H]1CCCC[C@H]1[NH-].[Pt+4] (relative stereo)	rat	oral, 10 mg/kg	AUC(0-inf)	170 ng·h/mL
[2H]C([2H])([2H])n1cc2cc(Nc3nc(=O)n(Cc4ncn(C)n4)c(=O)n3Cc3cc(F)c(F)cc3F)c(Cl)cc2n1	male Sprague-Dawley rat	oral, 25 mg/kg	AUC(0-t)	334000 ng·h/mL
CCC[C@@](N)(CO)CCc1ccc(OCCCCCC(C)C)cc1	rat	oral, 10 mg/kg	AUC(0-t)	1.44 µM·h
